Source: PubChem BioAssay
In the library only some 1.5% were active in any assay of this set; here they are far more common.
Hck Nef HTS: inhibitors of Nef-activated human Hck kinase, primary screen, biochemical, Z-Lyte FRET, 384-well, Hck-YEEI; Recombinant Hck-YEEI plus Nef, Z-Lyte FRET kinase assay; Tyrosine-protein kinase HCK (Homo sapiens), P08631; 220,000 tested, 0.68% active; inhibition, % at 20 µM;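 active means Hck-Nef kinase inhibition above about 50%, limit read from the data; inactive means inhibition below that limit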;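 further: 0% = DMSO with Hck plus Nef and 100% = Hck alone without Nef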
Target sequence (P08631 whole entry, looked up): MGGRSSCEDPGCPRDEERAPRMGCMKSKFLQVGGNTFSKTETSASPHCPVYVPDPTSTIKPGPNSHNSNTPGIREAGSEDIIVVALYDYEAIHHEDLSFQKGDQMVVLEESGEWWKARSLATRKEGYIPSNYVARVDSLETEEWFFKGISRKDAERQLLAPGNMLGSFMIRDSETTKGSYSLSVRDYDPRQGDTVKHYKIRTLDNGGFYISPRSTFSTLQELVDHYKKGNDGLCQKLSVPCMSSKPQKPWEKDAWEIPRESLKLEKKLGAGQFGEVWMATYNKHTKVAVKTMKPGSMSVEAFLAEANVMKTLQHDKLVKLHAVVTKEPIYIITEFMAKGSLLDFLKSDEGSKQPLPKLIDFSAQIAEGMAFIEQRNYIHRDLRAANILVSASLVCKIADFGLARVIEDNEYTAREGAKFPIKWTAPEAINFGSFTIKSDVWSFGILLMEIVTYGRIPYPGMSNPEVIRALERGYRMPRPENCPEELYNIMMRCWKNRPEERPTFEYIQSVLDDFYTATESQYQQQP
CaV13 FRET inh: Disruptors of the CACNA1D IQ motif to Ca2+-dependent inactivation inhibitor domain association, primary screening, Förster resonance energy transfer in intact living …. HEK cells, CFP/YFP FRET ICDI-IQ, plate reader, 10 min; percent FRET-ratio fall versus neutral wells. inhibition, % at 12.3 µM. AID 743397. 340,000 tested, 0.098% active;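 active means mean replicate inhibition of at least 30% and at least 1% of replicates passing that level; inconclusive means only one of the two criteria is met; inactive means neither criterion is met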;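 further: 0% = median of the neutral control wells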
Runt-CBFb FRET: inhibitors of RUNX1 Runt–CBFb binding, primary screen, biochemical, FRET, Cerulean-Runt, Venus-CBFb, uHTS. Cerulean-Runt/Venus-CBFb FRET ratio 530/480, 1 h. inhibition, % at 20 µM. 220,000 tested, 0.46% active. Runt-related transcription factor 1 (Homo sapiens) + Core-binding factor subunit beta …;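 active means inhibition over about 50% at 20 µM in the single-dose screen, limit read from the data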;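 further: 0% = DMSO wells and 100% = excess unlabeled CBFb competitor control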
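Doses: 20 µM compound in 1% DMSO | Material: Cerulean-labeled Runt domain protein | Amount: Each fluorescent fusion protein 100 nM | Schedule: Two 1 h room-temperature incubations shielded from light | Measured by: FRET fluorescence | Evaluation: Loss of energy transfer signal | Controls: Unlabeled CBFb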
RanGTP-Impb inh: inhibitors of RanGTP-importin-beta interaction, primary screen, biochemical, FRET, CFP-Ran, YFP-importin-beta, homogeneous; inhibition, % (concentration not given with the values); AID 2216, 2009; cell-free CFP-Ran/YFP-importin-beta FRET ratio; 300,000 tested, 1.1% active;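 active means more than half of the replicate wells show a fall in the fluorescence ratio signal beyond about 16%, limit read from the data, passing the limit was not always enough; inconclusive means exactly half of the replicate wells pass the set limit; inactive means fewer than half of replicates pass the limit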;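 further: 0% = DMSO wells and 100% = Ran loaded with GDP instead of GTP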
Runt-SMMHC FRET: inhibitors of RUNX1 Runt–CBFb-SMMHC binding, primary screen, biochemical, FRET, Cerulean-Runt, Venus-CBFb-SMMHC, uHTS; Runt-related transcription factor 1 (Homo sapiens) + Core-binding factor subunit beta …; Cerulean-Runt/Venus-CBFb-SMMHC FRET ratio 530/480, 1 h; inhibition, % at 20 µM; 220,000 tested, 0.74% active;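 active means mean inhibition across duplicate retests at 20 µM reaching about 50%, limit read from the data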;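 further: 0% = DMSO wells and 100% = wells with excess untagged CBFb-SMMHC; inhibitors lower the FRET ratio by blocking Runt binding to CBFb-SMMHC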
Hck Nef conf: retest of Hck:Nef kinase inhibitor hits, confirmation, biochemical, Z-Lyte FRET, 384-well, p-Tyr peptide counterscreen. shares compounds with Hck Nef HTS. Recombinant Hck-YEEI:Nef, Z-Lyte FRET kinase assay. calls only at 10 µM. 1,300 tested, 28% active. AID 463188, 2010;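 active means average inhibition of at least 50%, with Z-scores no higher than 3 in both the phospho-tyrosine peptide and fluorescence counterscreens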
Active calls of the source: *; i = inactive; ? = inconclusive; . = no result given; + = active, no number.

SMILES | Hck Nef HTS | CaV13 FRET inh | Runt-CBFb FRET | RanGTP-Impb inh | Runt-SMMHC FRET | Hck Nef conf
CCOC(=O)C1CCCN(c2nc3ccccc3nc2C(C#N)C(=O)NCc2ccccc2)C1 (centres undefined) | -14 | -7 | -11 | -14 | -52 | .
CCOC(=O)c1nnn2c1nc(Nc1cccc(C(F)(F)F)c1)c1ccccc12 | 66* | -4 | -2 | 4 | -1 | i
COc1ccc(NC(=O)Nc2cccc3[nH]c([C@@H]4O[C@H](CO)[C@@H](O)[C@H](O)[C@H]4O)nc23)cc1OC1CCCC1 | . | 4 | . | . | . | .
COc1ccc(CCn2c(SCC(=O)Nc3cc(C)on3)nc3ccsc3c2=O)cc1OC | 65* | -5 | -2 | . | 1 | i
Cc1c(NC(=O)c2ccc(S(=O)(=O)Nc3ccccc3F)cc2)c(=O)n(-c2ccccc2)n1C | . | -6 | . | . | . | .
Cc1nc(Nc2ccc(C(=O)O)cc2)sc1-c1ccccc1 | 56* | -5 | -2 | -3 | -3 | i
COc1cc(SC)ccc1C(=O)NCC1CCCO1 (centres undefined) | 15 | -5 | 0 | 1 | -6 | .
C=CCn1cc(C(=O)NCCCOC)c(=O)c2cc(S(=O)(=O)N(CC)CC)ccc21 | 0 | -4 | -6 | -2 | -3 | .
O=c1ccc2[n+]([O-])c3ccc(O)cc3oc-2c1 | 51* | -19 | 7 | ? | 9 | i
O=C(Nc1cccc(S(=O)(=O)NC2=NCCCCC2)c1)c1cc(-c2ccco2)nc2ccccc12 | 93* | -5 | 28 | -5 | -12 | +
Cc1ccc(S(=O)(=O)C(C#N)c2nc3ccccc3nc2N2CCCC2)cc1 (centres undefined) | 7 | -9 | -22 | -1 | -104 | .
O=c1c2c(-c3ccc(Cl)cc3)csc2ncn1/N=C/c1cccc([N+](=O)[O-])c1O | 89* | -4 | -4 | 4 | -2 | +
CCCSc1nc2c(cnn2-c2ccccc2)c(=O)n1N | 76* | -4 | 3 | -6 | 0 | +
Cc1ccccc1S(=O)(=O)NC(=O)C1(C)CCN1C(=O)c1cccc2ccccc12 (centres undefined) | . | -6 | . | . | . | .
O=C1COc2ccc(C(=O)CSc3nc4ccccc4c(=O)n3-c3ccc(Cl)c(Cl)c3)cc2N1 | 64* | -4 | -6 | 0 | -4 | i
CCn1cc(Cl)c(C(=O)Nc2nccs2)n1 | . | -7 | . | 0 | . | .
COc1cc(/C=N/Nc2nc(N3CCCC3)nc(N3CCCC3)n2)ccc1OCc1ccccc1F | 10 | -20 | -2 | 0 | -7 | .
Cc1ccc2occ(C3NC(C(=O)O)CS3)c(=O)c2c1 (centres undefined) | 83* | -5 | 6 | -3 | 5 | +
COc1ccc(C2=NN(C(=O)CCCC(=O)O)C(c3cn(-c4ccccc4)nc3-c3ccccc3)C2)cc1 (centres undefined) | 109* | -2 | 3 | 7 | -3 | +
COc1ccc(CNC(=O)C2(CC3CC(c4ccccc4)=NO3)CCNCC2)cc1 (centres undefined) | . | -10 | . | -3 | . | .
COc1cc2[nH]c(=S)n(Cc3cccs3)c(=O)c2cc1OC | 59* | -3 | -1 | ? | -4 | i
COc1ccc(-c2cc(=O)oc3cc(O)ccc23)cc1 | . | -17 | . | -2 | . | .
CCN1CCCc2cc(CN(CCN3CCOCC3)C(=S)Nc3ccccc3C)ccc21 | 57* | 3 | 0 | -2 | -2 | i
Cc1cccn2c(=O)c3cc(C(=O)NCCN4CCOCC4)n(Cc4ccccc4)c3nc12 | . | . | 2 | . | 6 | .
CCCCNC(=S)N=Nc1c(O)[nH]c2ccccc12 | 6 | 2 | -5 | 0 | -2 | .
SMILES | Hck Nef HTS | CaV13 FRET inh | Runt-CBFb FRET | RanGTP-Impb inh | Runt-SMMHC FRET | Hck Nef conf
C=CCn1c(=N)c(C(=O)NCCCOC)cc2c(=O)n3ccccc3nc21 | + | 14 | 9 | 175* | 82* | .
CC(C)C[C@H](NC(=O)c1nc[nH]c1C(=O)N1CCN(C(=O)OC(C)(C)C)CC1)C(=O)OC(C)(C)C | 4 | -7 | -3 | -4 | 0 | .
Cc1[nH][nH]c(=O)c1C(c1c(C)[nH][nH]c1=O)c1cn(C)c2ccccc12 | 92* | 4 | -2 | . | -12 | +
Cc1ccc(-c2nn(-c3ccccc3)cc2/C=C2\SC(=S)N(CC(=O)O)C2=O)cc1 | 58* | 2 | -2 | -2 | -14 | i
CC(C)N1CCc2c(sc(NC(=S)NC(=O)c3ccccc3)c2C#N)C1 | 3 | -2 | 19 | 162* | 60* | .
Cn1c2ccccc2c(=O)c2ccc(Cl)cc21 | . | 3 | . | . | . | .
COc1ccc(-c2csc3nc(-c4ccccc4OC)oc(=O)c23)cc1 | -103 | -6 | 3 | . | -8 | .
Nc1ncnc(Sc2ccccc2)c1[N+](=O)[O-] | 0 | -4 | 2 | -5 | 3 | .
COc1ccccc1CNC(=O)/C=C/c1ccc(Br)o1 | 91* | -6 | 12 | -3 | 2 | +
NC(=O)c1cc(Br)cc2c3c([nH]c12)CCCC3 | 58* | -4 | -7 | -1 | -39 | +
Cc1ccc(CSc2nnc(NC(=O)C3=COCCO3)s2)cc1 | . | -15 | . | . | . | .
COc1ccc2nc3cc(Cl)ccc3c(C#N)c2c1 | 8 | -5 | 16 | 51* | 29 | .
Cc1ccc2occ(C3N[C@H](C(=O)O)CS3)c(=O)c2c1 (some centres undefined) | 73* | -6 | 2 | 3 | 2 | i
COc1ccc(NC(=O)C2(C)Cc3c(-c4cccc(C(N)=O)c4)ccnc3O2)cc1OC (centres undefined) | . | -6 | . | . | . | .
CCCCOc1ccccc1C1C(C(=O)OC)=C(C)N(C)C(C)=C1C(=O)OC | 0 | -6 | -2 | -1 | -4 | .
N#Cc1cccc(NC(=O)COC(=O)c2cccc(N3C(=O)c4ccccc4C3=O)c2)c1 | 56* | -6 | -3 | 2 | 3 | i
O=C1OCCN1C(=O)[C@H]1[C@H](c2ccc(Cl)cc2)C(c2cccc(Cl)c2)=NN1c1ccccc1 | 11 | . | 28 | 30* | 57 | .
COc1ccc(-c2nc(-c3ccc(O)cc3O)cs2)cc1OC | 61* | -4 | -1 | -2 | -4 | +
O=c1c2[nH]cnc2n(-c2cccc(Br)c2)c(=O)n1Cc1ccccc1 | . | -5 | . | ? | . | .
COCC(C)OC(=O)/C(C#N)=C\c1coc2ccc(C)cc2c1=O (centres undefined) | 98* | -6 | -43 | . | -66 | +
